Measurements reported in ChEMBL document CHEMBL1123260 (J Med Chem, 1986).
Values joined by “and” are separate entries in the source; they are usually repeats but may differ in a detail not shown here. Equal values may be shown once.

How the values were obtained:
Canis familiaris [1] = assay: (§1) Percent change in myocardial contractility (LV dp/dt) before beta-blockade in anesthetized dogs at 0.01 mg/kg; format: functional, Canis lupus familiaris, Myocardium
How it was run: (§2)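 Anesthetized dogs: 30 min control recording before dosing. Drug dissolved in 0.9% saline or dilute HCl or NaOH (0.1 or 1.0 N), then made to volume with saline. Given iv (0.1 mL/kg over 1 min), cumulative doses at half-log intervals, 10–30 min between doses to reach steady state. One compound per animal. Inotropy taken as change in LV dP/dtmax from preceding baseline. Values are mean ± SEM or the mean of two experiments.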

Canis familiaris [2] = assay: (§3) Percent change in total peripheral resistance (TPR) before beta-blockade in anesthetized dogs at 0.01 mg/kg; format: functional, Canis lupus familiaris; how it was run: as §2
Canis familiaris [3] = assay: (§4) Percent change in heart rate (HR) before beta-blockade in anesthetized dogs at 0.03 mg/kg; format: functional, Canis lupus familiaris; how it was run: as §2
Canis familiaris [4] = assay: (§5) Percent change in mean arterial blood pressure (MABP) before beta-blockade in anesthetized dogs at 0.01 mg/kg; format: functional, Canis lupus familiaris; how it was run: as §2
Canis familiaris [5] = assay: Percent change in total peripheral resistance (TPR) before beta-blockade in anesthetized dogs at 0.11 mg/kg; format: functional, Canis lupus familiaris; how it was run: as §2
Canis familiaris [6] = assay: Positive inotropic effects in anesthetized dogs; format: functional; conditions: Canis lupus familiaris; how it was run: as §2
Canis familiaris [7] = assay: as §1; format: functional, Canis lupus familiaris, Myocardium; how it was run: as §2; remark: listed apart in the source
Canis familiaris [8] = assay: as §3; format: functional, Canis lupus familiaris; how it was run: as §2; remark: listed apart in the source
Canis familiaris [9] = assay: Percent change in myocardial contractility (LV dp/dt) before beta-blockade in anesthetized dogs at 0.11 mg/kg; format: functional, Canis lupus familiaris, Myocardium; how it was run: as §2
Canis familiaris [10] = assay: Percent change in forelimb vascular resistance (FVR)in anesthetized dogs after beta-blockade at 0.01 mg/kg; format: functional, Canis lupus familiaris
How it was run: (§6)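 Anesthetized dogs given β-adrenoceptor blockade (nadolol, 1 mg/kg iv) before the test agent. Drug dissolved in saline or dilute HCl/NaOH and given iv as cumulative 1-min doses, 10–30 min apart. Forelimb vascular resistance recorded as percent change from control. Values are mean ± SEM (n = 4-5) or the mean of two determinations, with significance set at p < 0.05.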

Canis familiaris [11] = assay: (§7) Percent change in forelimb vascular resistance (FVR) after beta-blockade in anesthetized dogs 0.03 mg/kg; format: functional, Canis lupus familiaris; how it was run: as §6
Canis familiaris [12] = assay: (§8) Percent change in mean arterial blood pressure (MABP) before beta-blockade in anesthetized dogs at 0.11 mg/kg; format: functional, Canis lupus familiaris; how it was run: as §2
Canis familiaris [13] = assay: as §7; format: functional, Canis lupus familiaris; how it was run: as §6; remark: listed apart in the source
Canis familiaris [14] = assay: (§9) Percent change in total peripheral resistance (TPR) before beta-blockade in anesthetized dogs at 0.03 mg/kg; format: functional, Canis lupus familiaris; how it was run: as §2
Canis familiaris [15] = assay: (§10) Percent change in heart rate (HR) before beta-blockade in anesthetized dogs at 0.11 mg/kg; format: functional, Canis lupus familiaris; how it was run: as §2
Canis familiaris [16] = assay: (§11) Percent change in mean arterial blood pressure (MABP) before beta-blockade in anesthetized dogs at 0.03 mg/kg; format: functional, Canis lupus familiaris; how it was run: as §2
Canis familiaris [17] = assay: Percent change in forelimb vascular resistance (FVR) after beta-blockade in anesthetized dogs 0.01 mg/kg; format: functional, Canis lupus familiaris; how it was run: as §6
Canis familiaris [18] = assay: as §9; format: functional, Canis lupus familiaris; how it was run: as §2; remark: listed apart in the source
Phosphodiesterase 3 = Phosphodiesterase 3 (Homo sapiens, UniProt Q14432+Q13370); assay: Inhibition of cardiac PDE 3 (phosphodiesterase III); format: protein assay, Canis lupus familiaris
Canis familiaris [19] = assay: as §10; format: functional, Canis lupus familiaris; how it was run: as §2; remark: listed apart in the source
Canis familiaris [20] = assay: as §5; format: functional, Canis lupus familiaris; how it was run: as §2; remark: listed apart in the source
Canis familiaris [21] = assay: Percent change in total peripheral resistance (TPR) before beta-blockade in anaesthetized dogs at 0.11 mg/kg; format: functional, Canis lupus familiaris; how it was run: as §2
Canis familiaris [22] = assay: as §4; format: functional, Canis lupus familiaris; how it was run: as §2; remark: listed apart in the source
Canis familiaris [23] = assay: as §11; format: functional, Canis lupus familiaris; how it was run: as §2; remark: listed apart in the source
Canis familiaris [24] = assay: (§12) Percent change in heart rate (HR) before beta-blockade in anesthetized dogs at 0.01 mg/kg; format: functional, Canis lupus familiaris; how it was run: as §2
Canis familiaris [25] = assay: (§13) Percent change in forelimb vascular resistance (FVR) after beta-blockade in anesthetized dogs 0.11 mg/kg; format: functional, Canis lupus familiaris; how it was run: as §6
Canis familiaris [26] = assay: as §8; format: functional, Canis lupus familiaris; how it was run: as §2; remark: listed apart in the source
Canis familiaris [27] = assay: as §13; format: functional, Canis lupus familiaris; how it was run: as §6; remark: listed apart in the source
Canis familiaris [28] = assay: as §12; format: functional, Canis lupus familiaris; how it was run: as §2; remark: listed apart in the source
Canis familiaris [29] = assay: Cardiovascular effects in anesthetized dogs; format: functional; conditions: Canis lupus familiaris; how it was run: as §2
Canis familiaris [30] = assay: Effective dose in anesthetized dogs; format: functional; conditions: Canis lupus familiaris; how it was run: as §2
Canis familiaris [31] = assay: Percent change in myocardial contractility (LV dp/dt) before beta-blockade in anesthetized dogs at 0.03 mg/kg; format: functional, Canis lupus familiaris, Myocardium; how it was run: as §2

Structure (SMILES): O=C1CC2Cc3cc(-n4ccnc4)ccc3C2=NN1 (stereo not drawn)
- Change in LV dp/dt (Canis familiaris [1]): 18%
- Change in TPR (Canis familiaris [2]): -12%
- Change in heart rate (Canis familiaris [3]): 4%
- Change in MABP (Canis familiaris [4]): -2%
- Change in TPR (Canis familiaris [5]): -39%
- ED50 (Canis familiaris [6]): 0.023 mg/kg
- Change in LV dp/dt (Canis familiaris [7]): 11%
- Change in TPR (Canis familiaris [8]): -8.5%
- Change in LV dp/dt (Canis familiaris [9]): 106% and 57%
- Change in FVR (Canis familiaris [10]): -1.5%
- Change in FVR (Canis familiaris [11]): -1.5%
- Change in MABP (Canis familiaris [12]): -18%
- Change in FVR (Canis familiaris [13]): -22.5%
- Change in TPR (Canis familiaris [14]): -22.5%
- Change in heart rate (Canis familiaris [15]): 5%
- Change in MABP (Canis familiaris [16]): -7%
- Change in FVR (Canis familiaris [17]): -7.5%
- Change in TPR (Canis familiaris [18]): -23%
- IC50 (Phosphodiesterase 3): 1800 nM
- Change in heart rate (Canis familiaris [19]): 12%
- Change in MABP (Canis familiaris [20]): 0%
- Change in TPR (Canis familiaris [21]): -33.5%
- Change in heart rate (Canis familiaris [22]): 2%
- Change in MABP (Canis familiaris [23]): -3%
- Change in heart rate (Canis familiaris [24]): 0%
- Change in FVR (Canis familiaris [25]): -34.5%
- Change in MABP (Canis familiaris [26]): -18%
- Change in FVR (Canis familiaris [27]): -31%
- Change in heart rate (Canis familiaris [28]): 3%

Structure (SMILES): CCC(=O)Nc1ccc2c(c1)CC1CC(=O)NN=C21 (stereo not drawn)
- ED50 (Canis familiaris [29]): 0.0104 mg/kg

Structure (SMILES): Oc1cc2c(nn1)-c1ccc(-n3ccnc3)cc1C2
- IC50 (Phosphodiesterase 3): 1600 nM

Structure (SMILES): CN1N=C2c3ccc(-n4ccnc4)cc3CC2CC1=O (stereo not drawn)
- ED50 (Canis familiaris [30]): 1 mg/kg

Structure (SMILES): CC1CC(O)=NN=C1c1ccc(-n2ccnc2)cc1 (stereo not drawn) [CI-930]
- Change in heart rate (Canis familiaris [3]): 11%
- ED50 (Canis familiaris [6]): 0.013 mg/kg
- Change in MABP (Canis familiaris [16]): -7.5%
- Change in heart rate (Canis familiaris [22]): 7%
- Change in MABP (Canis familiaris [23]): -5%
- Change in LV dp/dt (Canis familiaris [31]): 76% and 47%
